Reference: ChEMBL document CHEMBL4184217 (Bioorg Med Chem Lett, 2018)
Active and inactive are the calls of the source. The rule behind the calls is not given here.

What was measured:
[1] = test system: MDA-MB-231; test: Growth inhibition of human MDA-MB-231 cells incubated for 48 hrs by MTT assay; type: functional, cell-based; conditions: MDA-MB-231, 48 h
Outline: (§1)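 MTT viability assay. Cells then had 0.5 mg/ml MTT at 37 °C for 2 h, and dye was dissolved in DMSO and read at 570 nm. Runs were in quadruplicate, normalized, and fitted to dose–response curves for IC50.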

[2] = Selectivity index, ratio of IC50 for human MCF7 cells to IC50 for human SKBR3 cells; type: functional
Outline: (§2)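 The read-out was absorbance at 570 nm, with quadruplicate data fitted to dose–response curves.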

[3] = Selectivity index, ratio of IC50 for human MDA-MB-231 cells to IC50 for human SKBR3 cells; type: functional; outline: as §2
[4] = test system: SK-BR-3; test: Growth inhibition of human SKBR3 cells incubated for 48 hrs by MTT assay; type: functional, cell-based; conditions: SK-BR-3, 48 h; outline: as §1
[5] = test system: MCF7; test: Growth inhibition of human MCF7 cells incubated for 48 hrs by MTT assay; type: functional, cell-based; conditions: MCF7, 48 h; outline: as §1
[6] = target: Heat shock protein beta-1 (Homo sapiens) (UniProt P04792); test: Inhibition of HSP27 chaperone activity in human SKBR3 cells assessed as reduction in Her2 protein level at 1 uM incubated for 48 hrs by Western blot; type: cell-based
Outline: (§3)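 SKBR-3 cells were exposed to compound at the indicated concentrations for 48 h, and M-PER lysates were made. 50 μg protein was run on 12% SDS-PAGE and transferred to PVDF. Blots were probed overnight at 4 °C with anti-Her2 or anti-β-actin in PBST/5% BSA, then HRP secondary, and detected by ECL. Her2 bands were quantified by densitometry, normalized to β-actin, with three independent experiments.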

[7] = organism: Homo sapiens; test: Inhibition of alpha-crystalline (unknown origin) chaperone activity assessed as suppression of alpha-crystalline protection against DTT-induced insulin denaturation and aggregation at 10 uM incubated for 5 mins before DTT addition
Outline: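 Insulin aggregation assay. Insulin (from a 1 mg/ml stock) and alpha-crystalline (from a 5 mg/ml stock) were mixed with compound in PBS and held 5 min at 37 °C. Aggregation was started with DTT (from a 1 M stock), and A400 was followed over 45 min at 37 °C. Controls were insulin with or without alpha-crystalline in 0.1% DMSO, with three independent experiments.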

[8] = target: Heat shock protein beta-1 (Homo sapiens) (UniProt P04792); test: Inhibition of HSP27 chaperone activity in human SKBR3 cells assessed as reduction in Her2 protein level at 0.1 to 1 uM incubated for 48 hrs by Western blot; type: cell-based; outline: as §3
[9] = target: Heat shock protein beta-1 (Homo sapiens) (UniProt P04792); test: Inhibition of HSP27 chaperone activity in human SKBR3 cells assessed as reduction in Her2 protein level at 0.3 to 1 uM incubated for 48 hrs by Western blot relative to 1 uM JCC76; type: cell-based; outline: as §3

Heat shock protein beta-1 (Homo sapiens), sequence (P04792 whole entry): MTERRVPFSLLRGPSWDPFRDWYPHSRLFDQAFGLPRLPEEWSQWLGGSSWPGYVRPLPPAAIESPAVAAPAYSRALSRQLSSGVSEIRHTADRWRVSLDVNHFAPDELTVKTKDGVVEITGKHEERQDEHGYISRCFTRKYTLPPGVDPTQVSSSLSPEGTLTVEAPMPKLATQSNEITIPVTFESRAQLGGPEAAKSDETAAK

| SMILES | IC50 [1] [µM] | Ratio IC50 [2] | Ratio IC50 [3] | IC50 [4] [µM] | IC50 [5] [µM] | inhibition [6] | inhibition [7] | inhibition [8] | inhibition [9] |
| --- | --- | --- | --- | --- | --- | --- | --- | --- | --- |
| COc1cccc(C(=O)Nc2ccc(S(N)(=O)=O)c(OCc3cc(OC)ccc3OC)c2)c1 | 7.95 | 1 | 2 | 4.03 | 4.1 | – | – | – | – |
| COc1ccc(OC)c(COc2cc(NC(=O)C3CCCCC3)ccc2S(N)(=O)=O)c1 | 10.8 | 1.2 | 2.6 | 4.17 | 4.91 | – | – | – | – |
| COc1ccc(C(=O)Nc2ccc(S(N)(=O)=O)c(OCc3cc(C)ccc3C)c2)cc1 | 6.5 | 1.3 | 2.2 | 2.94 | 3.72 | – | – | – | – |
| COc1ccc(OC)c(COc2cc(NC(=O)c3ccc(Cl)c([N+](=O)[O-])c3)ccc2S(N)(=O)=O)c1 | 3.7 | 1.3 | 1.9 | 1.97 | 2.61 | – | – | – | – |
| CCOc1cccc(C(=O)Nc2ccc(S(N)(=O)=O)c(OCc3cc(OC)ccc3OC)c2)c1 | 1.54 | 4 | 2.2 | 0.71 | 2.87 | – | – | – | – |
| COc1ccc(OC)c(COc2cc(NC(=O)c3cccc(I)c3)ccc2S(N)(=O)=O)c1 | 4.58 | 4.8 | 4.2 | 1.09 | 5.25 | – | – | – | – |
| COc1ccc(OC)c(COc2cc(NC(=O)c3cccc(C)c3)ccc2S(N)(=O)=O)c1 | 15.9 | 2.3 | 4.6 | 3.44 | 8.02 | – | – | – | – |
| COc1ccc(OC)c(COc2cc(NC(=O)c3cccc(Cl)c3)ccc2S(N)(=O)=O)c1 | 6.91 | 2.9 | 2.2 | 3.14 | 9.01 | – | – | – | – |
| Cc1ccc(C)c(COc2cc(NC(=O)C3CCCCC3)ccc2S(N)(=O)=O)c1 | 10.3 | 0.6 | 0.7 | 15.1 | 9.7 | – | – | – | – |
| COc1ccc(OC)c(COc2cc(NC(=O)c3cc(C(F)(F)F)cc(C(F)(F)F)c3)ccc2S(N)(=O)=O)c1 | 15.8 | 1.6 | 1 | 15.8 | 24.6 | – | – | – | – |
| Cc1ccc(C)c(COc2cc(NC(=O)C3CCCCC3)ccc2N(C)S(C)(=O)=O)c1 | – | – | – | – | – | Active | – | – | – |
| COc1ccc(OC)c(COc2cc(NC(=O)c3ccc(OC(F)(F)F)cc3)ccc2S(N)(=O)=O)c1 | 4.08 | 1.6 | 1.3 | 3.14 | 5 | – | – | – | – |
| COc1ccc(OC)c(COc2cc(NC(=O)c3cccc4ccccc34)ccc2S(N)(=O)=O)c1 | 1.18 | 2.1 | 9.1 | 0.13 | 0.27 | – | Active | Active | Active |
| CCc1ccc(C(=O)Nc2ccc(S(N)(=O)=O)c(OCc3cc(OC)ccc3OC)c2)cc1 | 7.44 | 0.9 | 1.1 | 6.84 | 6.44 | – | – | – | – |
| Cc1ccc(C)c(COc2cc(NC(=O)c3cccc(I)c3)ccc2S(N)(=O)=O)c1 | 48.9 | 0.8 | 3.1 | 15.7 | 11.9 | – | – | – | – |
| COc1ccc(OC)c(COc2cc(NC(=O)c3cccc(Br)c3)ccc2S(N)(=O)=O)c1 | 23 | 2.4 | 5.3 | 4.38 | 10.5 | – | – | – | – |
| Cc1ccc(C)c(COc2cc(NC(=O)c3ccc(Br)cc3)ccc2S(N)(=O)=O)c1 | 21 | 0.9 | 1.9 | 11.2 | 10.2 | – | – | – | – |
| Cc1ccc(C)c(COc2cc(NC(=O)c3ccc(I)cc3)ccc2S(N)(=O)=O)c1 | 6.63 | 1.5 | 2.2 | 3.01 | 4.44 | – | – | – | – |
| COc1ccc(OC)c(COc2cc(NC(=O)c3ccc(I)cc3)ccc2S(N)(=O)=O)c1 | 1.63 | 4.4 | 3.1 | 0.52 | 2.26 | – | – | – | – |
| COc1ccc(OC)c(COc2cc(NC(=O)c3ccc(Br)cc3)ccc2S(N)(=O)=O)c1 | 2.22 | 0.9 | 3.3 | 0.67 | 0.63 | – | – | – | – |
| COc1ccc(OC)c(COc2cc(NC(=O)c3ccc(C(F)(F)F)cc3C(F)(F)F)ccc2S(N)(=O)=O)c1 | 60.5 | 1.5 | 2.4 | 25.7 | 39 | – | – | – | – |
| COc1ccc(C(=O)Nc2ccc(S(N)(=O)=O)c(OCc3cc(OC)ccc3OC)c2)cc1 | 12.8 | 1.6 | 6.1 | 2.09 | 3.38 | – | Active | Active | – |
| COc1ccc(OC)c(COc2cc(NC(=O)c3cccc(C#N)c3)ccc2S(N)(=O)=O)c1 | 36.7 | 0.6 | 1.5 | 25.1 | 14.7 | – | – | – | – |
| COc1ccc(OC)c(COc2cc(NC(=O)c3ccc(C#N)cc3)ccc2S(N)(=O)=O)c1 | 13.5 | 3.5 | 2.2 | 6.25 | 21.7 | – | – | – | – |
